Here are results for five compounds from ChEMBL document CHEMBL1130131, “12,13-isotaxanes: synthesis of new potent analogs and X-ray crystallographic confirmation of structure” (J Med Chem, 1997).

The test system of one test is A2780. The experiment in a line: Concentration of compound to inhibit the growth of human A2780 ovarian carcinoma cells(in vitro). In kind it is functional, cell-based.
The test system of test [1] is Mus musculus. Briefly: % T/C(is ratio of median survival time in the group receiving the optimal dose to median survival time in the vehicle control group X 100.) is measured in B16 melanoma cells at the dose of 50 ng/kg on the days 1 and 3(experiment 1). The format is functional. The method in brief: (§1)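 B6D2F1 mice bearing intraperitoneally implanted B16 melanoma (method adapted from earlier work); test agent given iv on days 1 and 3, optimal total dose reported in ng/kg. %T/C = median survival time of the optimal-dose group divided by median survival time of the vehicle control group × 100. Values are individual results from two separate experiments.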

For another test, the system named is B16. The experiment in a line: Concentration inducing 20% mitotic index for mitotic block in murine B16 melanoma cells. In kind it is functional, Mus musculus. The method in brief: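 B16 melanoma cells were treated in culture, and mitotic index was measured by a method adapted from earlier work. The value is the drug concentration giving a 20% mitotic index.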

Test [2] has as its system Mus musculus. Briefly: % T/C(is ratio of median survival time in the group receiving the optimal dose to median survival time in the vehicle control group X 100.) is measured in B16 melanoma cells at the dose of 50 ng/kg on the days 1 and 3(experiment 2). The format is functional. The method in brief:
as §1

The subject of test [3] is Mus musculus. Briefly: % T/C was measured in B6D2F1 mice bearing ip-implanted B16 melanoma cells at the dose of 100n g/kg on the days 1 and 3. The format is functional. The method in brief: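 B6D2F1 mice bearing intraperitoneally implanted B16 melanoma received compound iv on days 1 and 3, with the total dose stated. %T/C = median survival time at the optimal dose ÷ median survival time of vehicle-treated controls × 100. The method was adapted from earlier work.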

The term IC50 denotes the point on the concentration scale where inhibition reaches its midpoint. A lower IC50 goes with greater potency. The T/C is the ratio of treated to control. `CC(=O)O[C@H]1C(=O)[C@]2(C)C=CC3OC[C@@]3(OC(C)=O)C2[C@H](OC(=O)c2ccccc2)[C@]2(O)CC(OC(=O)[C@H](O)[C@@H](NC(=O)OC(C)(C)C)c3ccccc3)=C(C)C1C2(C)C` (some centres undefined) yielded an IC50 in the test on A2780 of 1.2 nM. Moreover, the T/C in the test on Mus musculus [1] and with Mus musculus [2] was 181% each time. Also, the “Concentration giving 20% mitotic index” value in the test with B16 is 10 nM.
In the test with A2780, `CC(=O)O[C@@]12COC1C[C@@H]1C[C@@]13C(=O)[C@H](O)C1C(C)=C(OC(=O)[C@H](O)[C@@H](NC(=O)OC(C)(C)C)c4ccccc4)C[C@@](O)([C@@H](OC(=O)c4ccccc4)C23)C1(C)C` (some centres undefined) returned an IC50 of 1.9 nM. Besides, the T/C with Mus musculus [1] is reported as 184%; with Mus musculus [2], 210%. Further, the “Concentration giving 20% mitotic index” value in the test with B16 is reported as 7 nM.
`CC(=O)O[C@H]1C(=O)[C@]2(C)C=CC3OC[C@@]3(OC(C)=O)C2[C@H](OC(=O)c2ccccc2)[C@]2(O)CC(OC(=O)[C@H](O)[C@@H](NC(=O)NC(C)(C)C)c3ccccc3)=C(C)C1C2(C)C` (some centres undefined) came in with an IC50 with A2780 of 0.5 nM. The T/C is 232% in the test with Mus musculus [1] and 241% in the test with Mus musculus [2]. For the same compound, the “Concentration giving 20% mitotic index” value in the test with B16 amounted to 10 nM.
Regarding `CC(=O)O[C@H]1C(=O)[C@]23C[C@H]2CC2OC[C@@]2(OC(C)=O)C3[C@H](OC(=O)c2ccccc2)[C@]2(O)CC(OC(=O)[C@H](O)[C@@H](NC(=O)NC(C)(C)C)c3ccccc3)=C(C)C1C2(C)C` (some centres undefined), the IC50 in the test with A2780 is 0.6 nM. In addition, the T/C in the test on Mus musculus [1] was 213%; in the test on Mus musculus [2], 225%. In addition, the “Concentration giving 20% mitotic index” value in the test with B16 amounted to 10 nM.
In the test on Mus musculus [3], `CC(=O)O[C@@]12CO[C@@H]1C[C@H](O)[C@@]1(C)C(=O)[C@H](O)C3=C(C)[C@@H](OC(=O)[C@H](O)[C@@H](NC(=O)OC(C)(C)C)c4ccccc4)C[C@@](O)([C@@H](OC(=O)c4ccccc4)[C@H]21)C3(C)C.O.O.O` [DOCETAXEL] showed a T/C of 177%. Also, the IC50 with A2780 was determined as 1.8 nM. In addition, the “Concentration giving 20% mitotic index” value with B16 is recorded as 15 nM.
